Consider 6 compounds from ChEMBL document CHEMBL4477174, “Valencene from the Rhizomes of Cyperus rotundus Inhibits Skin Photoaging-Related Ion Channels and UV-Induced Melanogenesis in B16F10 Melanoma Cells” (J Nat Prod, 2016).

For orientation: inhibition means the percentage by which the read-out fell short of the control.

Series [1] has as its system B16-F10. Put plainly: Cytotoxicity in mouse B16F10 cells at <3 ug/ml measured after 48 hrs by MTT assay. It is filed as cell-based. Particulars: b16-f10, 48 h. A general note: Tetrazolium assays rely on reduction of a dye to a coloured formazan, in cell work by metabolically active cells.
Series [2] concerns the target Transient receptor potential cation channel subfamily V member 1 (Homo sapiens) (UniProt Q8NER1). Kind of series: Antagonist activity at human TRPV1 expressed in HEK293T cells assessed as capsaicin-induced inward transient currents at 90 uM and -60 mV by whole cell patch-clamp method relative to control. Also noted: scale not given: the % may be the effect or the level left. It is filed as cell-based. An outline of the steps:
(§1)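 Whole-cell patch clamp, with TRPV1 current evoked by 1 μM capsaicin. Current was compared before and after 90 μM test agent using mean I−V curves, read at −60 mV. Remaining current was normalized to the steady-state peak current before treatment (100%), reported as mean ± SEM, n = 3–6.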
(In patch-clamp work, channel activity is measured electrically.)

Series [3] has as its target Calcium release-activated calcium channel protein 1 (Homo sapiens) (UniProt Q96D31). Put plainly: Antagonist activity at human ORAI1 expressed in HEK293T cells assessed as […]-induced inwardly rectifying current at 90 uM and -120 mV by whole cell patch-clamp method relative to control. It is filed as cell-based. Also noted: scale not given: the % may be the effect or the level left.

Series [4] addresses Transient receptor potential cation channel subfamily V member 1 (Homo sapiens) (UniProt Q8NER1). Kind of series: Antagonist activity at human TRPV1 expressed in HEK293T cells assessed as inhibition of capsaicin-induced inward transient currents at 90 uM and -60 mV by whole cell patch-clamp method relative to control. In kind it is cell-based. In short, it runs like this:
as §1

For series [5], the system named is B16-F10. Kind of series: Inhibition of UV-induced melanogenesis in mouse B16F10 cells assessed as reduction in melanin level pretreated at 15 ug/ml prior to UVB exposure measured after 48 hrs by spectrophotometric method. Set-up: scale not given: the % may be the effect or the level left. It is filed as functional. An outline of the steps: (§2)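 B16F10 murine melanoma cells were pretreated with test agent (7.5 or 15 μg/mL; reference ORAI1 inhibitor 3 μg/mL) before UVB exposure. Melanin content was measured 48 h later.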

Series [6] is filed under the species Homo sapiens. Put plainly: Inhibition of SOCE signalling in human Jurkat-T cells assessed as reduction in alpha-CD3 induced cytoplasmic calcium concentration at 50 uM measured at every 2 sec interval by Fura-2 dye based fluorimetric analysis. In kind it is cell-based. Also noted: scale not given: the % may be the effect or the level left.
Series [7] has as its target Calcium release-activated calcium channel protein 1 (Homo sapiens) (UniProt Q96D31). Kind of series: Antagonist activity at human ORAI1 expressed in HEK293T cells assessed as inhibition of […]-induced inwardly rectifying current at -120 mV by whole cell patch-clamp method. In kind it is cell-based.
Series [8] shares this target. Put plainly: Antagonist activity at human ORAI1 expressed in HEK293T cells assessed as inhibition of […]-induced inwardly rectifying current at 90 uM and -120 mV by whole cell patch-clamp method relative to control. It is filed as cell-based.
Series [9] is filed under the species Homo sapiens. Put plainly: Inhibition of SOCE signalling in human Jurkat-T cells assessed as reduction in alpha-CD3 induced cytoplasmic calcium concentration at 30 uM measured at every 2 sec interval by Fura-2 dye based fluorimetric analysis. In kind it is cell-based. Also noted: scale not given: the % may be the effect or the level left.
The species entered for series [10] is Homo sapiens. Put plainly: Inhibition of SOCE signalling in human Jurkat-T cells assessed as reduction in alpha-CD3 induced cytoplasmic calcium concentration measured at every 2 sec interval by Fura-2 dye based fluorimetric analysis. It is filed as cell-based.
The species entered for series [11] is Homo sapiens. Put plainly: Inhibition of SOCE signalling in human Jurkat-T cells assessed as reduction in alpha-CD3 induced cytoplasmic calcium concentration at 10 uM measured at every 2 sec interval by Fura-2 dye based fluorimetric analysis. In kind it is cell-based. Also noted: scale not given: the % may be the effect or the level left.
The target in series [12] is Calcium release-activated calcium channel protein 1 (Homo sapiens) (UniProt Q96D31). Kind of series: Antagonist activity at human ORAI1 expressed in HEK293T cells assessed as inhibition of […] induced inwardly rectifying current at 30 uM and -120 mV by whole cell patch-clamp method. In kind it is cell-based.
Sequence of Calcium release-activated calcium channel protein 1 (Homo sapiens) (Q96D31 whole entry, looked up): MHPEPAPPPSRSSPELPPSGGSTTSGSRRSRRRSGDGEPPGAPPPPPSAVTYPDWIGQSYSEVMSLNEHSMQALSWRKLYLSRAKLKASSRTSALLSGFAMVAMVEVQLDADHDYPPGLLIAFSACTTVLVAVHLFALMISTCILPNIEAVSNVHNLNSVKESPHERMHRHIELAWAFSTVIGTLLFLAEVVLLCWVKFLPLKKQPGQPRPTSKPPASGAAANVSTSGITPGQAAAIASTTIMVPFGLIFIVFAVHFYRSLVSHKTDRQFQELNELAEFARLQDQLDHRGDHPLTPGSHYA
The subject of series [13] is B16-F10. Put plainly: Inhibition of UV-induced melanogenesis in mouse B16F10 cells assessed as reduction in melanin level pretreated with compound prior to UVB exposure measured after 48 hrs by spectrophotometric method. In kind it is functional, cell-based. In short, it runs like this:
as §2

For series [14], the system named is B16-F10. Kind of series: Cytotoxicity in mouse B16F10 cells at <15 ug/ml measured after 48 hrs by MTT assay. It is filed as cell-based. The settings on record: b16-f10, 48 h.
The target of series [15] is Calcium release-activated calcium channel protein 1 (Homo sapiens) (UniProt Q96D31). Put plainly: Antagonist activity at human ORAI1 expressed in HEK293T cells assessed as inhibition of […]-induced inwardly rectifying current at 10 uM and -120 mV by whole cell patch-clamp method. In kind it is cell-based.
The test system of series [16] is B16-F10. Put plainly: Inhibition of UV-induced melanogenesis in mouse B16F10 cells assessed as reduction in melanin level pretreated at 7.5 ug/ml prior to UVB exposure measured after 48 hrs by spectrophotometric method. In kind it is functional. Set-up: scale not given: the % may be the effect or the level left. An outline of the steps: as §2

Sequence of Transient receptor potential cation channel subfamily V member 1 (Homo sapiens) (Q8NER1 whole entry): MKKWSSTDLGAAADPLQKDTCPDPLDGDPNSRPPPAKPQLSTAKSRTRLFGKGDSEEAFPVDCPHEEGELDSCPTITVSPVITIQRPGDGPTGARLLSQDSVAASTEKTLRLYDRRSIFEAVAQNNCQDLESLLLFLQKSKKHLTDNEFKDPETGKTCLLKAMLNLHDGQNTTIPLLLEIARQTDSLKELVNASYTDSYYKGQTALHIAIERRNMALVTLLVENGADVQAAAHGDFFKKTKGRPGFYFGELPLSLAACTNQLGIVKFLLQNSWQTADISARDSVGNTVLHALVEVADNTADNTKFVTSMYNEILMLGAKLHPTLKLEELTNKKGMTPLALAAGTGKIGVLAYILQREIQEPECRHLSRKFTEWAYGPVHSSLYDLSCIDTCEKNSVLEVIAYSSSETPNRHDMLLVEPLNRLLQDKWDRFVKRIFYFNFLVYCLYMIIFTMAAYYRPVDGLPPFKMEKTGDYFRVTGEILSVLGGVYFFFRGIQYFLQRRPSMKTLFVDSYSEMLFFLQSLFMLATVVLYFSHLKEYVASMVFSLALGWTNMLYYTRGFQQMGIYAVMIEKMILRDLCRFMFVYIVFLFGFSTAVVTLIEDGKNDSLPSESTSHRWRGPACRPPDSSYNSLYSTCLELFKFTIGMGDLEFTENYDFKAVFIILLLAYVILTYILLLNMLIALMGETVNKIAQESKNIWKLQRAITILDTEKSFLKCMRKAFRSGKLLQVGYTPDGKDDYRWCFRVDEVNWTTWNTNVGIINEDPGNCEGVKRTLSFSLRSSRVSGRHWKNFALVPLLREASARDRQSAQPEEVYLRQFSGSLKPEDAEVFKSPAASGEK

Consider `Cc1nnsc1C(=O)Nc1ccc(-n2nc(C(F)(F)F)cc2C(F)(F)F)cc1`, for which the Activity result in the series with B16-F10 [1] is on record as “Non-Toxic”.

With `C=C(C)[C@@H]1CCC2=CC(=O)C[C@@H](C)[C@]2(C)C1`, the Activity in series [2] turned out to be 176%; in [3], 53%.

As for `C=C(C)[C@@H]1CC[C@@]2(C)CCC(=O)C(C)=C2C1`, the values for the Activity in series [2] and in series [3] were 94% and 50%, respectively.

As to `C=C1CC[C@H]2O[C@]2(C)CC[C@@H]2[C@@H]1CC2(C)C`, the Activity in series [2] worked out at 45%; in series [3], 44%.

For `C=C1C2CCC(C2)C1(C)C` (centres undefined), the figures for the Activity in series [2] and in series [3] were 115% and 79%, respectively.

In the case of `C=C(C)[C@@H]1CCC2=CCC[C@@H](C)[C@]2(C)C1`, the inhibition in [4] was 69%; in series [7], “Dose-dependent effect”; in series [8], 94 to 95%; in [12] it was 45%; in [15], 13%. Besides, the Activity with B16-F10 [5] was 82.66%; in the series listed under Homo sapiens [6] it was 85%; in [2], 31%; in the series filed under Homo sapiens [9], 75%; in the series filed under Homo sapiens [10], “Dose-dependent effect”; in [3], 5%. In addition, the Activity in the series listed under Homo sapiens [11] was 53%; in the series on B16-F10 [13], “Dose-dependent effect”; with B16-F10 [14] it was “Non-Toxic”; with B16-F10 [16] it was 94.82%.
